Assay results as given in ChEMBL document CHEMBL1124415, “Acrylamide derivatives as antiallergic agents. 2. Synthesis and structure-activity relationships of N-[4-[4-(diphenylmethyl)-1-piperazinyl]butyl]-3-(3-pyridyl)acryl amides” (J Med Chem, 1989).

Legend:
Type in all cases: functional
Rattus norvegicus [1] = assay: Antiallergic activity determined by passive cutaneous anaphylaxis assay upon peroral administration of 20 mg/kg in rat; conditions: route oral
Rattus norvegicus [2] = assay: Antiallergic activity by passive cutaneous anaphylaxis assay upon peroral administration of 20 mg/kg in rat; conditions: route oral
Cavia porcellus = species on record: Cavia porcellus; assay: Anti-histaminic activity was measured in guinea pig trachea
Outline: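 Zig-zag guinea pig tracheal strips; histamine dose-response curves obtained before and 60 min after adding test compound.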

Homo sapiens = species on record: Homo sapiens; assay: Inhibitory activity against histamine release in human basophil
Outline: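 Basophils from nonallergic human volunteers, washed in Tris-A buffer pH 7.4 (first wash with 4 mM EDTA), resuspended at 5-10 × 10^6 leukocytes/mL in Tris-ACM pH 7.6; preincubated with compound 15 min at 37 °C, then 45 min with anti-human IgE.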

Rattus norvegicus [3] = species on record: Rattus norvegicus; assay: ED50 value was measured in rat passive cutaneous anaphylaxis (PCA) by linear regression analysis

| SMILES | inhibition in vivo at 20 mg/kg (Rattus norvegicus [1]) | other results |
| --- | --- | --- |
| O=C(/C=C/c1ccc(-c2ccccc2)nc1)NCCCCN1CCN(C(c2ccccc2)c2ccccc2)CC1 | 3.2% | – |
| Cc1ncc(/C=C/C(=O)NCCCCN2CCN(C(c3ccccc3)c3ccccc3)CC2)c(CO)c1O | 53.7% | – |
| COc1ccc(C(c2ccccc2)N2CCN(CCCCNC(=O)/C=C/c3cccnc3)CC2)cc1 (stereo not drawn) | 40.9% | – |
| Cc1ccc(C(c2ccccc2)N2CCN(CCCCNC(=O)/C=C/c3cccnc3)CC2)cc1C (stereo not drawn) | 5.4% | – |
| CCCCCOc1ccc(/C=C/C(=O)NCCCCN2CCN(C(c3ccccc3)c3ccccc3)CC2)cn1 | 14.9% | – |
| O=C(/C=C/c1cccnc1)NCCCCN1CCN(C(c2ccccc2)c2ccc(F)cc2)CC1 (stereo not drawn) | 53.8% | – |
| C/C(=C\c1ccc(C)nc1)C(=O)NCCCCN1CCN(C(c2ccccc2)c2ccccc2)CC1 | 58.2% | – |
| Cc1ccc(CCC(=O)NCCCCN2CCN(C(c3ccccc3)c3ccccc3)CC2)cn1 | 24.9% | – |
| CCC/C(=C\c1cccnc1)C(=O)NCCCCN1CCN(C(c2ccccc2)c2ccccc2)CC1 | 44.2% | – |
| COc1cncc(/C=C/C(=O)NCCCCN2CCN(C(c3ccccc3)c3ccccc3)CC2)c1 | 7.6% | – |
| CCOc1ccc(/C=C/C(=O)NCCCCN2CCN(C(c3ccccc3)c3ccccc3)CC2)cn1 | 33.9% | – |
| CCCOc1ccc(/C=C/C(=O)NCCCCN2CCN(C(c3ccccc3)c3ccccc3)CC2)cn1 | 7.5% | – |
| O=C(/C=C/C=C/c1cccnc1)NCCCN1CCN(C(c2ccccc2)c2ccccc2)CC1 | 40.4% | – |
| COc1ccc(/C=C/C(=O)NCCCCN2CCN(C(c3ccccc3)c3ccccc3)CC2)cn1 | 41% | – |
| Cc1cc(/C=C/C(=O)NCCCCN2CCN(C(c3ccccc3)c3ccccc3)CC2)cnc1C | 40.5% | – |
| Cc1ccc(C(c2ccccc2)N2CCN(CCCCNC(=O)/C=C/c3ccc(C)nc3)CC2)cc1 (stereo not drawn) | 73.9% | – |
| O=C(/C=C/c1cncc(Br)c1)NCCCCN1CCN(C(c2ccccc2)c2ccccc2)CC1 | 47.5% | – |
| CCSc1ccc(/C=C/C(=O)NCCCCN2CCN(C(c3ccccc3)c3ccccc3)CC2)cn1 | 18.6% | – |
| CNc1ncccc1/C=C/C(=O)NCCCCN1CCN(C(c2ccccc2)c2ccccc2)CC1 | 45.2% | – |
| O=C(/C=C/c1cncc(Cl)c1)NCCCCN1CCN(C(c2ccccc2)c2ccccc2)CC1 | 66.4% | – |
| O=C(/C=C/c1cncc(F)c1)NCCCCN1CCN(C(c2ccccc2)c2ccccc2)CC1 | 65% | – |
| O=C(/C=C/c1cccnc1Cl)NCCCCN1CCN(C(c2ccccc2)c2ccccc2)CC1 | < 39.3% | – |
| CCCc1ccc(/C=C/C(=O)NCCCCN2CCN(C(c3ccccc3)c3ccccc3)CC2)cn1 | 44.4% | – |
| O=C(/C=C/c1cccnc1)NCCCCN1CCN(C(c2ccccc2)c2ccc(Cl)cc2)CC1 (stereo not drawn) | 19.9% | – |
| Cc1ccc(/C=C/C(=O)NCCCCN2CCC(=C(c3ccccc3)c3ccccc3)CC2)cn1 | 99.5% | – |
| Cc1ccc(/C=C/C=C/C(=O)NCCCN2CCN(C(c3ccccc3)c3ccccc3)CC2)cn1 | – | inhibition in vivo at 20 mg/kg (Rattus norvegicus [2]): 35.8% |
| Cc1ccc(C(c2ccc(C)cc2)N2CCN(CCCCNC(=O)/C=C/c3cccnc3)CC2)cc1 | 20.2% | – |

| SMILES | inhibition in vivo at 20 mg/kg (Rattus norvegicus [1]) | other results |
| --- | --- | --- |
| O=C(CCc1cccnc1)NCCCCN1CCN(C(c2ccccc2)c2ccccc2)CC1 | 28.1% | – |
| C/C(=C\c1cccnc1)C(=O)NCCCCN1CCN(C(c2ccccc2)c2ccccc2)CC1 | 78.9% | – |
| Cc1ncc(/C=C/C=C/C(=O)NCCCCN2CCN(C(c3ccccc3)c3ccccc3)CC2)c(CO)c1O | 16.4% | – |
| C/C(=C\C(=O)NCCCCN1CCN(C(c2ccccc2)c2ccccc2)CC1)c1cccnc1 | 52.2% | – |
| O=C(NCCCCN1CCN(C(c2ccccc2)c2ccccc2)CC1)/C(=C/c1cccnc1)c1ccccc1 | 58% | – |
| CC(C)c1ccc(/C=C/C(=O)NCCCCN2CCN(C(c3ccccc3)c3ccccc3)CC2)cn1 | 38.9% | – |
| CCCCc1ccc(/C=C/C(=O)NCCCCN2CCN(C(c3ccccc3)c3ccccc3)CC2)cn1 | 22.2% | – |
| Cc1ncc(/C=C/C=C/C(=O)NCCCN2CCN(C(c3ccccc3)c3ccccc3)CC2)c(CO)c1O | 9.8% | – |
| O=C(/C=C/C=C/c1cccnc1)NCCCCN1CCN(C(c2ccccc2)c2ccccc2)CC1 | 66.4% | – |
| Cc1cccc(C(c2ccccc2)N2CCN(CCCCNC(=O)/C=C/c3cccnc3)CC2)c1 (stereo not drawn) | 19% | – |
| O=C(/C=C/c1cccnc1)NCCCCN1CCC(=C(c2ccccc2)c2ccccc2)CC1 | 85.9% | – |
| Cc1ccc(/C=C/C(=O)NCCCCN2CCN(C(c3ccccc3)c3ccccc3)CC2)cn1 [TAGORIZINE] | 81.9% | IC50 (Cavia porcellus): 120 nM; IC50 (Homo sapiens): 34000 nM; ED50 (Rattus norvegicus [3]): 3.3 mg/kg |
| Cc1ccc(/C=C/C=C/C(=O)NCCCCN2CCN(C(c3ccccc3)c3ccccc3)CC2)cn1 | 68.8% | – |
| Cc1ccc(C(c2ccccc2)N2CCN(CCCCNC(=O)/C=C/c3cccnc3)CC2)cc1 (stereo not drawn) | 82.9% | – |
| Cc1ncccc1/C=C/C(=O)NCCCCN1CCN(C(c2ccccc2)c2ccccc2)CC1 | 68.8% | – |
| O=C(/C=C/c1cccnc1)NCCCCN1CCN(C(c2ccccc2)c2ccccc2)CC1 | 62.3% | – |
| O=C(/C=C/c1ccc(Oc2ccccc2)nc1)NCCCCN1CCN(C(c2ccccc2)c2ccccc2)CC1 | 45.6% | – |
| O=C(/C=C/c1cncc(O)c1)NCCCCN1CCN(C(c2ccccc2)c2ccccc2)CC1 | 28.8% | – |
| O=C(/C=C/c1cccnc1)NCCCCN1CCC(C(O)(c2ccccc2)c2ccccc2)CC1 | 35.1% | – |
| O=C(/C=C/c1cccnc1)NCCCCN1CCC(OC(c2ccccc2)c2ccccc2)CC1 | 42.2% | – |
| Cc1ncc(/C=C/C(=O)NCCCCN2CCN(C(c3ccccc3)c3ccccc3)CC2)c2c1OC(C)(C)OC2 | 17% | – |
| Cc1ccc(/C=C/C(=O)NCCCCN2CCN(C(c3ccccc3)c3ccccc3)CC2)c(C)n1 | 66.8% | – |
| CN1CCC(=C2c3ccccc3CC(=O)c3sccc32)CC1 [KETOTIFEN] | – | IC50 (Cavia porcellus): 1.6 nM; IC50 (Homo sapiens): > 100000 nM; ED50 (Rattus norvegicus [2]): 16.3 mg/kg |
| O=C(/C=C/c1cccnc1)NCCCCN1CCN(C(c2ccc(Cl)cc2)c2ccc(Cl)cc2)CC1 | 5.4% | – |
| CC/C(=C\c1cccnc1)C(=O)NCCCCN1CCN(C(c2ccccc2)c2ccccc2)CC1 | 67.8% | – |
| O=C(/C=C/c1ccc(Cl)nc1)NCCCCN1CCN(C(c2ccccc2)c2ccccc2)CC1 | 49.3% | – |
